Assay results as given in ChEMBL document CHEMBL1795297, “Design, synthesis and molecular docking studies of novel triazole as antifungal agent” (2011).
Values after ≈ are worked out from the molar mass of the structure shown.

Key:
Assay type in all cases: functional
Cryptococcus neoformans = test: Antifungal activity against Cryptococcus neoformans ATCC BLS108 after 72 hrs by micro-broth dilution method; conditions: ATCC BLS108, 72 h
Outline: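 Quality-control ATCC strain included in each assay. Microbroth dilution per NCCLS M27-A2. DMSO-dissolved compounds were serially diluted in growth medium, inoculated and held at 35 °C, with MIC read at 72 h. MIC80 is the first well showing about 80% growth reduction versus the drug-free well. Tests were done in triplicate and the mean reported.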

Candida albicans [1] = test: Ratio of voriconazole MIC80 to compound MIC80 for Candida albicans ATCC Y0109
Aspergillus fumigatus = test: Antifungal activity against Aspergillus fumigatus clinical isolate by micro-broth dilution method
Outline: (§1)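 Clinical isolate. MIC by broth microdilution following the NCCLS M27-A2 reference method for yeasts. Compounds were dissolved in DMSO, serially diluted in growth medium, inoculated and incubated at 35 °C. MIC80 is the first well with about 80% less growth than the drug-free well. Each test was run three times and the mean of replicates reported.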

Candida albicans [2] = test: Antifungal activity against Candida albicans ATCC Y0109 after 24 hrs by micro-broth dilution method; conditions: ATCC Y0109, 24 h
Outline: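 ATCC quality-control strain, tested in every assay. NCCLS M27-A2 broth microdilution. Compounds were dissolved in DMSO, serially diluted in growth medium, inoculated and incubated at 35 °C, with growth read at 24 h. MIC80 is the first well with about 80% growth reduction relative to the drug-free control. Each test was run three times and the mean of replicates taken.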

[3] = Antifungal activity against Fonsecaea compacta clinical isolate by micro-broth dilution method; outline: as §1
Candida tropicalis = test: Antifungal activity against Candida tropicalis clinical isolate by micro-broth dilution method; outline: as §1
Candida parapsilosis = test: Antifungal activity against Candida parapsilosis clinical isolate by micro-broth dilution method; conditions: Lodderomyces parapsilosis; outline: as §1
Trichophyton rubrum = test: Antifungal activity against Trichophyton rubrum clinical isolate by micro-broth dilution method; outline: as §1
Nannizzia gypsea = test: Antifungal activity against Microsporum gypseum clinical isolate by micro-broth dilution method; outline: as §1

| Structure (SMILES) | MIC80 (Cryptococcus neoformans) [mg/L] | Ratio (Candida albicans [1]) | MIC80 (Aspergillus fumigatus) [mg/L] | MIC80 (Candida albicans [2]) [mg/L] | MIC80 [3] [mg/L] | MIC80 (Candida tropicalis) [mg/L] | MIC80 (Candida parapsilosis) [mg/L] | MIC80 (Trichophyton rubrum) [mg/L] | MIC80 (Nannizzia gypsea) [mg/L] |
| --- | --- | --- | --- | --- | --- | --- | --- | --- | --- |
| O=C(/C=C/c1ccccc1)Nc1ccc(N2CCN(CC(O)(Cn3cncn3)c3ccc(F)cc3F)CC2)c(C(F)(F)F)c1 (stereo unspecified) | 0.25 (≈ 0.408 µM) | 16 | 4 (≈ 6.53 µM) | 0.00097 (≈ 0.00158 µM) |  |  |  |  |  |
| CC(=O)Nc1ccc(N2CCN(CC(O)(Cn3cncn3)c3ccc(F)cc3F)CC2)c(C(F)(F)F)c1 (stereo unspecified) | 0.25 (≈ 0.477 µM) |  | > 64 | 0.0625 (≈ 0.119 µM) | 1 (≈ 1.91 µM) | 0.25 (≈ 0.477 µM) | 0.25 (≈ 0.477 µM) | 1 (≈ 1.91 µM) | 1 (≈ 1.91 µM) |
| CCCCCCCC(=O)Nc1ccc(N2CCN(CC(O)(Cn3cncn3)c3ccc(F)cc3F)CC2)c(C(F)(F)F)c1 (stereo unspecified) | 16 (≈ 26.3 µM) |  | > 64 | 0.25 (≈ 0.411 µM) | 4 (≈ 6.57 µM) | 16 (≈ 26.3 µM) | 4 (≈ 6.57 µM) | 4 (≈ 6.57 µM) | 0.25 (≈ 0.411 µM) |
| CC(C)C(=O)Nc1ccc(N2CCN(CC(O)(Cn3cncn3)c3ccc(F)cc3F)CC2)c(C(F)(F)F)c1 (stereo unspecified) | 1 (≈ 1.81 µM) |  | 64 (≈ 116 µM) | 0.25 (≈ 0.452 µM) | 4 (≈ 7.24 µM) | 1 (≈ 1.81 µM) | 0.25 (≈ 0.452 µM) | 1 (≈ 1.81 µM) | 1 (≈ 1.81 µM) |
| O=C(Nc1ccc(N2CCN(CC(O)(Cn3cncn3)c3ccc(F)cc3F)CC2)c(C(F)(F)F)c1)c1ccc(OC(F)(F)F)cc1 (stereo unspecified) | 16 (≈ 23.9 µM) |  | 64 (≈ 95.4 µM) | 16 (≈ 23.9 µM) | 16 (≈ 23.9 µM) | 4 (≈ 5.97 µM) | 4 (≈ 5.97 µM) | 16 (≈ 23.9 µM) | 4 (≈ 5.97 µM) |
